Screens: PubChem, several laboratories
thrombin 1536 = inhibitors of human thrombin; P00734; alpha-thrombin, Boc-VPR-AMC fluorogenic substrate cleavage; inhibition, % at 5 µM; hit rate 0.26% among 220,000; AID 1046;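 active = inhibition at or above 40%; inactive = inhibition below 40%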;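 note: 0% = enzyme with no compound and 100% = wells without enzyme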
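Test system: human alpha-thrombin protein / Dosing: one concentration per compound, 5 µM, with 0.2% DMSO / Medium: pH 7.5 Tris-saline with Tween 20 / Benchmarks: no-compound enzyme wells and no-enzyme blanks / Read-out basis: percent inhibition of thrombin substrate cleavage / Timing: reaction at room temperature / Measured by: fluorescence, ex 355 nm, em 460 nm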
Furin inh = human furin inhibition; P09958; purified furin, fluorogenic substrate cleavage; inhibition, % at 20 µM or 30 µM; hit rate 0.061% among 220,000; AID 463115; in the data active = inhibition above about 25%
Target sequence (P09958 108-714 limits assumed): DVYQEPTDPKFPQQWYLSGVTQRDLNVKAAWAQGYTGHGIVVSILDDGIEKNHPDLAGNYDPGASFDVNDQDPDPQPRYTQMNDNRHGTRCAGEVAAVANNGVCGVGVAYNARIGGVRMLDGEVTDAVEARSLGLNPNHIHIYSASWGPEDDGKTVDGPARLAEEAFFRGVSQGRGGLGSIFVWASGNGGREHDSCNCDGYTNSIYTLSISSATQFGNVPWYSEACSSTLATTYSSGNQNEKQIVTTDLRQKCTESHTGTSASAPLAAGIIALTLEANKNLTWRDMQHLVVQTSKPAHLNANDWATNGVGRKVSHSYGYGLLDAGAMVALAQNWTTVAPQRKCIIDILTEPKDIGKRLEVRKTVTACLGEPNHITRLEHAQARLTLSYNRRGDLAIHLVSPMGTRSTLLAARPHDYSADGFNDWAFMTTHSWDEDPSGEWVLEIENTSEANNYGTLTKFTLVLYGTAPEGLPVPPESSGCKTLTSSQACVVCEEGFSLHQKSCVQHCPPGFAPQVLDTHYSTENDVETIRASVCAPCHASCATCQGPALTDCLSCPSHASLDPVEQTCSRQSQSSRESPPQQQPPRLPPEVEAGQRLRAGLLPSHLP
FXIIa inh 1536 = inhibitors of human coagulation factor XIIa. inhibition, % at 5 µM. P00748. hit rate 0.3% among 220,000. purified FXIIa, Boc-QGR-AMC fluorogenic substrate, 2 h. AID 800; in the data active = inhibition above about 40%;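 note: 0% = enzyme with no compound and 100% = blank without enzyme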
HSV augment = increases HSV replication in cells; HSV replication augmentation in cells, fold increase; maximum fold increase; hit rate 0.005% among 220,000; in the data active = maximum fold increase above about 1.5; tested in PC3 cells
hK5 inh = inhibitors of human kallikrein 5 | Q9Y337 | recombinant hK5, fluorogenic AMC substrate cleavage | inhibition, % at 5 µM | hit rate 0.59% among 210,000 | AID 873;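 active = inhibition of 40% or more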;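 note: 0% = enzyme controls without compound and 100% = no-enzyme blanks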
FXIa inh = inhibitors of human coagulation factor XIa | P03951 | AID 798 | inhibition, % at 5 µM | purified FXIa, Boc-Glu-Ala-Arg-AMC fluorogenic substrate | hit rate 0.14% among 220,000;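 active = inhibition of at least 40%; inactive = inhibition below 40%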;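 note: fluorescence of freed AMC excited at 355 nm; 0% = enzyme without compound and 100% = no enzyme blank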
Active calls of the source: *; i = inactive; ? = inconclusive; nt = not tested or not shown. The list is not random: actives were taken first. Their share in the collection is about 1%.

SMILES	thrombin 1536	Furin inh	FXIIa inh 1536	HSV augment	hK5 inh	FXIa inh
COc1cc(C2SCC(=O)N2c2c(C)n(C)n(-c3ccccc3)c2=O)ccc1O (centres undefined)	28.2	1.4	19.3	i	23.2	42.9*
CC(C)(C)SCCNS(=O)(=O)c1ccccc1	21.5	-18.1	49.8*	i	43.2*	12.6
O=C(O)/C=C/C(=O)Nc1ccc(N2CCOCC2)nc1N1CCOCC1	-0.7	-16.6	9.9	i	10.8	6.0
CC(C)N(CCCNC(=O)CC1Oc2ccccc2NC1=O)Cc1ccccc1 (centres undefined)	8.1	-35.8	22.4	i	55.4*	0.9
CCn1cc(C(=O)NCc2ccco2)c(=O)c2cc(S(=O)(=O)N3CCCCCC3)ccc21	40.8*	2.8	15.9	i	-4.0	-1.8
CN1CCN(S(=O)(=O)c2cccc(C(=O)Nc3ccccc3N3CCOCC3)c2)CC1	5.4	-32.8	6.8	i	-5.4	1.6
CCc1ccc[n+](-c2[nH]c(=O)sc2/C=N/N=C(\N)[O-])c1	24.7	3.5	22.9	i	29.8	42.3*
Cc1ccnc(NC(c2ccccn2)c2c(C)[nH]c3ccccc23)c1 (centres undefined)	14.7	-8.8	25.9	i	2.5	17.8
Cc1c(NC(=O)CSc2nc3ccccc3s2)c(=O)n(-c2ccccc2)n1C	-5.2	-17.2	44.8*	i	-16.2	0.5
O=[N+]([O-])c1nn(-c2cccc(Cl)c2)n(O)c1=NCc1cccnc1	17.4	-1.4	17.4	i	75.0*	12.3
Clc1ccccc1CN1CCN(CCCc2ccccc2)CC1	-6.7	-15.9	97.6*	i	-1.6	3.5
Cc1c(NC(=O)c2ccc(Cl)c(S(=O)(=O)N3CCOCC3)c2)c(=O)n(-c2ccccc2)n1C	-3.4	29.7*	-3.0	i	-15.4	-9.5
CCOC(=O)c1c(NC(=O)CSc2nnc(-c3cccnc3)o2)sc(C(C)=O)c1C	17.9	-19.6	18.9	i	48.4*	0.7
CCC(=O)Nc1ccc(C(=O)CSc2nc3ccccc3cc2CC)cc1	104.4*	-13.7	21.2	i	59.6*	0.9
Cn1c(NCCc2ccccc2)cc(=O)n(C)c1=O	-1.6	-17.9	77.1*	i	2.6	-1.6
Cc1cc(OC(=O)c2ccc(Cl)cc2Cl)nc(C)n1	4.1	-13.0	45.4*	i	-53.3	6.5
N#Cc1sc2nc(-c3cccs3)cc(-c3ccccc3)c2c1N	-5.0	-9.2	-5.4	i	-12.0	-2.5
CCc1cccc(NC(=O)c2ccc(CNc3c(N4CCCC4)c(=O)c3=O)cc2)c1	-8.3	-15.7	5.2	i	-0.6	-4.3
Cc1cccc(/N=C/C2=C(O)CC(C)(C)CC2=O)n1	-0.7	45.7*	8.1	i	3.0	2.4
CCCCc1[nH]c(=O)c(C#N)c2c1CSC(C)(C)C2	-8.4	-10.9	4.3	i	-37.7	-3.2
Cc1ccccc1Oc1ncnc2oc(-c3ccccc3)cc12	33.8	-4.2	22.3	i	59.2*	6.9
CCC(C(=O)OCC(=O)Nc1ccc(SC(F)F)cc1)c1ccccc1 (centres undefined)	51.2*	-10.3	-2.5	i	23.8	2.5
C/C(=N\NS(=O)(=O)c1ccc(C)c([N+](=O)[O-])c1)c1cc2ccccc2o1	6.0	-6.0	15.1	i	106.6*	11.5
O=C(O)C1CCN(C(=O)CCc2ccccc2)CC1	-3.6	-17.7	2.6	i	-8.8	-9.0
CC(=O)n1nc(-c2ccc(C)cc2)nc1NCc1ccc(F)cc1	93.8*	-17.4	-7.2	i	-24.4	-8.8
SMILES	thrombin 1536	Furin inh	FXIIa inh 1536	HSV augment	hK5 inh	FXIa inh
CCn1c(C)nc2cc(C(=O)n3cc(C(=O)c4ccccc4O)cn3)ccc21	-4.6	-29.8	37.4	i	-1.9	13.6
O=C(Cc1ccccc1)NN1C(=O)C2C3C=CC(C3)[C@@H]2C1=O (some centres undefined)	-1.5	-22.7	9.3	i	-12.3	5.9
COC(=O)C(NC(C)=O)(Nc1ccc(C)cn1)C(F)(F)F (centres undefined)	8.8	-0.1	16.7	i	4.6	2.9
CCCCOC(=O)N/N=C/C=C/c1ccccc1	-1.6	-11.3	11.8	i	-0.6	5.5
CCOc1ccc(CCNC(=O)COC(=O)c2cc(OC)cc(OC)c2)cc1OCC	-5.6	-22.4	nt	i	-2.5	-4.3
CCc1ccc[n+](-c2[nH]c(=O)sc2/C=N/NC([S-])=Nc2ccccc2)c1	34.4	6.5	-0.9	?	16.6	-10.0
COc1ccc(Br)c(C(=O)Nc2ccc(F)cc2)c1	-3.5	-18.7	7.0	i	1.4	6.0
CC1CN(C(=O)CSc2ncnc3sccc23)CC(C)O1 (centres undefined)	-5.3	-6.9	-6.1	i	0.7	-3.0
COCCN(C(=O)CC1C(=O)NCCN1CC(c1ccccc1)c1ccccc1)C(C)C (centres undefined)	-14.9	-2.6	9.0	i	-0.7	-3.8
CC1CCN(CC(=O)Nc2ccccc2C#N)CC1	42.5*	-19.6	23.6	i	22.6	14.1
CCOC(=O)C1CCCN(Cc2nc(Cc3ccccc3Cl)no2)C1 (centres undefined)	-5.3	-22.0	6.0	i	nt	0.5
COc1cccc(N2CCN(C(=O)CN(C)S(=O)(=O)c3ccc4c(c3)CCC(=O)N4)CC2)c1	-2.2	-17.4	14.0	i	2.1	14.7
Cc1ccc(NCc2cccnc2)c(Br)c1	13.4	-15.6	18.7	i	46.7*	13.3
CC(=O)Nc1cccc(Oc2ncnc3scc(-c4ccc(C(C)C)cc4)c23)c1	1.2	-1.6	13.0	i	-3.3	11.3
COc1cccc2cc(C(=O)OCC(=O)NCc3ccc4c(c3)OCO4)c(=O)oc12	-10.8	-11.5	1.9	i	0.1	0.2
O=C(NNC(=O)C(c1ccccc1)c1ccccc1)c1cccs1	103.7*	-9.5	25.4	i	55.6*	19.4
Oc1ccc(-c2cccc(-c3ccc(O)cc3)n2)cc1	-5.7	-5.9	-2.0	i	46.7*	-8.6
Cc1oc(C(C)(C)C)cc1C(=O)Nc1ccc2c(c1)OCCO2	21.6	-22.0	3.0	nt	40.1*	0.0
COc1cc(OC)cc(-c2n[nH]c(=S)n2-c2ccc3c(c2)OCCO3)c1	40.9*	-13.2	nt	i	16.3	35.0
O=S(=O)([N-]c1nc2ccccc2nc1-n1cc[n+](Cc2ccccc2)c1)c1ccc(Cl)cc1	16.1	-3.0	58.0*	i	27.6	59.7*
Cn1cc(C(=O)NCc2cccs2)c(=O)c2cc(S(=O)(=O)N3CCCC3)ccc21	73.9*	-11.4	2.7	i	-6.3	-2.2
CC(=O)Nc1ccc(NS(=O)(=O)c2ccc(C)cc2)c([N+](=O)[O-])c1	-0.9	-32.9	5.5	i	-0.5	-2.5
CCOc1ccc(OCC)c(NC(=O)Nc2ccc3c(c2)N(C)C(=O)CS3)c1	-5.5	-14.3	5.5	i	-9.1	-2.5
COC(=O)c1sccc1NC(=O)/C=C/c1ccc(Cl)cc1Cl	-1.6	-22.9	7.7	i	-15.6	3.7
